FGF22 binding-1 = binders of human FGF22 protein, primary screen, FGF22 synaptogenesis inhibitor project, biophysical, thermal shift, single point; Fibroblast growth factor 22 (Homo sapiens), Q9HCT0; recombinant FGF22 thermal shift, SYPRO orange fluorescence; percent of sucrose octasulfate shift, DMSO zero; activity (Tm shift, normalised), % at 9.99 µM; actives 1.5% (n = 340,000); AID 651658, 2012;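 active = mean Tm shift, scaled 0 neutral to 100 positive control, at about 1.3% or above, every replicate too, limit read from the data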
Target sequence (Q9HCT0 whole entry, looked up): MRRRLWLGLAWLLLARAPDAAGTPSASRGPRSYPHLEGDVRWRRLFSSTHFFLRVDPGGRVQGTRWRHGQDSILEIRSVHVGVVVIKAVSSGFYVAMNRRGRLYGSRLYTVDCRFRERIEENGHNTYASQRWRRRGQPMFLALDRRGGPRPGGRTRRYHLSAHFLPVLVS
PglD inh = C. jejuni PglD acetyltransferase inhibitors, primary screen, biochemical, DTNB colorimetric, single point | UDP-N-acetylbacillosamine N-acetyltransferase PglD (Campylobacter jejuni) | purified PglD enzyme, DTNB colorimetric CoA detection | inhibition, % at 12.5 µM | actives 0.098% (n = 360,000) | AID 602405, 2012; in the data active = inhibition above about 16%, passing the limit was not always enough
Cneo AK release = Cryptococcus neoformans cell lysis inducers, primary screen, AK release luminescence, single concentration. C. neoformans lysis, adenylate kinase release luminescence, 4 h; normalised: neutral wells 0, clomiphene wells 100. lysis activity, % at 15 µM. AID 651654, 2012. actives 0.2% (n = 360,000);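 active = mean lysis activity across replicates of at least 80%, whatever share of replicates individually reach that level; inactive = mean lysis activity below 80%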
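Material – Cryptococcus neoformans yeast cells · Quantity – 5 × 10^6 yeast cells/mL · Buffer or medium – YPD medium · Compound – single dose · Timing – 4 h static compound exposure, 37 °C, read 1 h post-reagent · Signal – adenylate kinase release luminescence · Read-out basis – lysis from increased AK signal · Benchmarks – Clomiphene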
rRNA inh HTS = reduced GFP signal of wild-type E. coli, primary screen, bacterial rRNA inhibitor project, GFP/RFP fluorescence, OD600, single point | actives 1.6% (n = 350,000) | GFP signal change (wild-type ribosome), % (test concentration not listed) | AID 720706, 2013 | E. coli WT GFP vs humanized-ribosome RFP mutants, 24 h; active compounds read low; DMSO median 0, no signal -100;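 active = significant combined selectivity score with lowered wild-type GFP, culture density cut under 30%, mutant RFP and density less affected; inactive = any of these conditions unmet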
PGC1a acetyl inh = inhibitors of PGC1a acetylation signal, primary screen, cell-based, U2OS, AlphaScreen, inhibitor mode; AlphaScreen anti-acetyl-lysine; with virally co-expressed GCN5 acetyltransferase; inhibition, % at 15.6 µM; actives 0.17% (n = 350,000);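 active = every replicate shows inhibition of at least 40%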;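 note: 0% = neutral control wells and 100% = positive control wells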
Vif imaging = HIV Vif self-association inhibitors, primary screen, imaging, HEK293T, single point. HEK293T cells, Vif self-association by quenched fluorescence, 24 h. inhibition, % at 7.49 µM. actives 0.35% (n = 340,000); in the data active = inhibition above about 50%, passing the limit was not always enough
FGF22 binding-2 = binders of human FGF22 protein, dose response, FGF22 synaptogenesis inhibitor project, biophysical, thermal shift, cherry-pick retest. shares compounds with FGF22 binding-1. recombinant FGF22 thermal shift, SYPRO orange fluorescence. thermal shift activity, °C (ΔTm) at 38 µM. actives 2% (n = 1,000);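 active = fitted rise in melting shift crosses a set limit at or below the top valid dose tested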
FGF22 TSA DP = binders of human FGF22 protein, dose response, FGF22 synaptogenesis inhibitor project, biophysical, thermal shift, dry powder; AID 743017, 2013; Tm shift (activity), % at 38 µM; 50 tested, under 10 active; shares compounds with FGF22 binding-1; Thermal shift assay, SYPRO orange, melting temperature shift;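 active = compounds whose fitted dose curve of melting temperature shift rises past a set threshold within the tested doses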
TSA no protein = compound-only thermal shift signal without protein, dose response, artefact control for FGF22 binder project, biochemical, cherry-picked samples, RT-PCR instrument; actives 2% (n = 1,000); compound-only SYPRO orange thermal shift counter-screen, no protein; shares compounds with FGF22 binding-1; AC50, µM (titrated, usually from 38 µM);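 active = rising signal whose fitted curve reaches the 0.54 level within the top valid dose, showing a melting point, actives reach about 13 µM in these data; inactive = the rest, including activity in the opposite direction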; note: value is where the raw curve crosses a fixed level and not half-maximal
An asterisk follows results filed as active; i = inactive; nt = no result shown; ! = a repeat was not active; [ ] = dose if it differs, or a comment. Most compounds without a hit are left out; they make up all but 2.9% or so of the library.

SMILES | FGF22 binding-1 | PglD inh | Cneo AK release | rRNA inh HTS | PGC1a acetyl inh | Vif imaging | FGF22 binding-2 | TSA no protein | others
C[C@@H]1CN([C@@H](C)CO)S(=O)(=O)c2ccc(-c3cccc(C#N)c3)cc2O[C@@H]1CN(C)C(=O)Nc1cc(F)ccc1F | 1.3* | -46 | 1 | 0 | 21 | nt | nt | i
C[C@@H]1CN([C@@H](C)CO)S(=O)(=O)c2ccc(-c3ccc(F)cc3)cc2O[C@@H]1CN(C)C(=O)Nc1ccccc1F | 1.7* | -3 | 62 | 0 | 16 | nt | 0.088 | i
COc1ccc2c3c([nH]c2c1)[C@H](CO)N(Cc1ccncc1)CC31CN(C(=O)c2cccnc2)C1 | nt | nt | nt | 0 | nt | nt | nt | nt
Cc1cccc(N2CCN(C(=O)c3cccc(N4C(=O)C5C6C=CC(C6)C5C4=O)c3)CC2C)c1 (stereo not given) | 0 | 4 | -3 | 3 | -17 | -3 | nt | nt
COc1ccc(NC(=O)N[C@@H]2CC[C@H](CCn3cc(-c4ccc(F)cc4)nn3)O[C@H]2CO)cc1 | 0 | 2 | 0 | 2 | -2 | nt | nt | nt
O=C(O)c1ccc2c(=O)n3c(nc2c1)/C(=C/c1ccc(C(F)(F)F)cc1)CC3 | 0 | -1 | 2 | -21 | -3 | -6 | nt | nt
COc1ccc(S(=O)(=O)N(C)C[C@@H]2Oc3ccc(NC(=O)Nc4ccccc4)cc3CC(=O)N([C@H](C)CO)C[C@@H]2C)cc1 | 1.7* | 1 | -1 | -1 | -11 | nt | 0.036[42 µM] | i
C[C@@H]1CCCCO[C@@H](CN(C)S(=O)(=O)c2ccccc2)[C@H](C)CN([C@@H](C)CO)C(=O)c2cc(NC(=O)CCCN(C)C)ccc2O1 | 0 | -1 | -5 | 3 | 11 | nt | nt | nt
O=C(Nc1ccc(F)cc1)N[C@H]1CC[C@@H](CCn2cc(-c3ccccc3F)nn2)O[C@@H]1CO | 1.7* | 0 | -2 | -5 | 20 | nt | 0.17 | i
O=C(N[C@H]1CC[C@H](CCn2cc(C3(O)CCCC3)nn2)O[C@@H]1CO)C1CCCCC1 | 1.8* | 2 | -1 | 1 | 5 | nt | 0.027[42 µM] | i
COc1ccc(/C(O)=C/C(=O)C(=O)NNC(=O)c2ccccc2)cc1 | 29* | 2 | 0 | -4 | 1 | -1 | 0.091 | i
NS(=O)(=O)c1cccc(NC(=O)c2ccc(NS(=O)(=O)c3cccc([N+](=O)[O-])c3)cc2)c1 | 3.1* | 0 | 3 | -13 | 0 | 3 | 0.27 | i
CCOc1ccc(OC(=O)C(CCS(C)(=O)=O)N2C(=O)c3ccccc3C2=O)cc1 (stereo not given) | nt | 2 | -3 | 1 | nt | 5 | nt | nt
Cc1ccc(Cl)cc1N1CCN(C(=O)Cc2c(C(=O)O)[nH]c3ccc(Cl)cc23)CC1 | 7.4* | nt | nt | -11 | -13 | -12 | 0.23 | i
O=C(O/N=C1\CCCc2ccccc21)C1CC1 | 2.7* | -9 | 0 | 10 | 4 | 3 | 0.067 | i
CCN1/C(=c2/s/c(=C3/C(=O)N(c4ccccc4)N=C3C)n(CC)c2=O)C=Cc2ccccc21 | 0 | nt | nt | 13 | -3 | 2 | nt | nt
O=C(N/N=C/c1ccc([N+](=O)[O-])cc1)c1cc(-c2ccc3c(c2)OCO3)n[nH]1 | 0 | nt | nt | -2 | nt | 8 | nt | nt
CNC[C@H]1Oc2ccc(NS(C)(=O)=O)cc2CC(=O)N(C)C[C@@H]1C | nt | nt | nt | 3 | nt | nt | nt | nt
O=C(c1cccc(F)c1)N1C[C@H]2[C@@H](c3ccccc31)[C@@H](CO)N2C(=O)c1ccccn1 | 3.3* | 3 | 4 | 0 | 0 | nt | -0.048[42 µM] | i
O=C(Nc1cccc(-c2cnc3ccccc3n2)c1)c1ccncc1 | 1.3* | nt | nt | 0 | 2 | 1 | 0.065 | i
CCN(CC(=O)Nc1ccc(OC)cc1)CC(=O)Nc1ccc(Br)cc1F | 0 | nt | nt | -15 | nt | -16 | nt | nt
CCCN(C)C[C@@H]1Oc2cc(C#Cc3cccnc3)ccc2S(=O)(=O)N([C@@H](C)CO)C[C@@H]1C | -1 | -1 | 2 | 0 | -7 | nt | nt | nt
COc1ccc(/C=N/Nc2ccc([N+](=O)[O-])cc2)cc1O | 1.8* | -10 | -17 | -10 | -6 | -9 | nt | i
O=C(N/N=C/c1cccc(Oc2ccccc2)c1)c1cccc(Br)c1 | 0 | -4 | 0 | -22 | -3 | -8 | nt | nt
CC1(C(=O)NS(=O)(=O)c2ccc(Cl)cc2)CCN1C(=O)Cc1ccc(Cl)cc1Cl (stereo not given) | 1.5* | 1 | 5 | -11 | -7 | 13 | 0.16 | i
SMILES | FGF22 binding-1 | PglD inh | Cneo AK release | rRNA inh HTS | PGC1a acetyl inh | Vif imaging | FGF22 binding-2 | TSA no protein | others
Cc1ccc(C(=O)NNC(=O)C2CSC3(C)CCC(=O)N23)cc1 (stereo not given) | 0 | nt | nt | 2 | nt | 10 | nt | nt
O=C(Cc1cccnc1)N[C@@H]1CC[C@@H](CCn2cc(-c3ccccc3F)nn2)O[C@@H]1CO | 1.3* | 7 | 0 | 0 | -9 | nt | -0.12 | i
N#Cc1c(-c2ccccc2)nc(-c2ccncc2)[nH]c1=O | 1.6* | 3 | -1 | 8 | 7 | -4 | 0.14 | i
C/C=C/c1ccc([C@H]2[C@@H](CO)N(C(=O)NCCC)[C@H]2CNC(=O)C2CCC2)cc1 | nt | nt | nt | -7 | nt | nt | nt | nt
Cc1ccc(-c2nnn(CC(=O)NCCc3ccc4c(c3)OCO4)n2)cc1 | 8.9* | 2 | -24 | 14 | 6 | 27 | 0.045 | i
COC(=O)C[C@H]1CC[C@@H]2[C@@H](COc3ccc(NC(=O)Nc4cccc(C#N)c4)cc3C(=O)N2C)O1 | 2.0* | 1 | -3 | -15 | 18 | nt | -0.093[42 µM] | i | FGF22 TSA DP=0
c1csc(-c2nc3nc4ccccc4nc3n2Cc2ccc3c(c2)OCO3)c1 | nt | 4 | -4 | nt | 9 | 0 | nt | nt
